Experimental data as given in ChEMBL document CHEMBL1148146, “14'-Hydroxymytoxin B and 16-hydroxyroridin E, two new cytotoxic trichothecenes from Myrothecium roridum” (J Nat Prod, 2002).

Columns and labels:
[1] = Cytotoxicity against human primary soft tissue sarcoma cells after overnight incubation by Alamar blue assay; assay type: functional, cell-based
Outline: (§1)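 Primary tumor cell cultures that passed histological and cytological screening; thawed at 37 °C, resuspended in maintenance medium, live/dead counted, plated at 1.0 × 10^3 cells/well. Samples added at 1/10 cell suspension volume, overnight at 37 °C. Alamar Blue then added at 1/10 well volume; fluorescence (ex 530, em 590 nm) read at 3 h and 3 days post-dye. Percent inhibition versus untreated and cell-free controls gave IC50.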

[2] = Cytotoxicity against human high-grade leiomyosarcoma cells after overnight incubation by Alamar blue assay; assay type: functional, cell-based; outline: as §1

## CC1=C[C@H]2O[C@@H]3C[C@@H](OC(=O)/C=C/C=C\C(OCCC4=CCOC4=O)C(C)O)[C@](C)([C@@]2(CO)CC1)[C@]31CO1 (stereo partly specified)
[1]
  IC50: 0.03 pM
[2]
  IC50: 0.018 pM

## CC1=C[C@H]2O[C@@H]3C[C@@H](OC(=O)/C=C/C=C\C(OCCC4=CCOC4=O)C(C)O)[C@](C)([C@@]2(COC(=O)/C=C(\C)CCO)CC1)[C@]31CO1 (stereo partly specified) [TRICHOVERRITONE]
[1]
  IC50: 0.13 pM
[2]
  IC50: 0.026 pM

## C/C1=C\C(=O)OC[C@]23CCC(CO)=C[C@H]2O[C@@H]2C[C@@H](OC(=O)/C=C\C=C\[C@H]([C@@H](C)O)OCC1)[C@@]3(C)[C@]21CO1
[1]
  IC50: 0.046 pM
[2]
  IC50: 0.085 pM
